Assay results pooled from the literature.
Each line is one published result; the experiments were not run side by side.
Target: Ephrin type-A receptor 4 (EPHA4, Homo sapiens, UniProt P54764)

| Compound | test | conditions | measurement | result |
| --- | --- | --- | --- | --- |
| COc1cc(Nc2cnc(C#N)c(O[C@H](C)CN(C)C)n2)ncc1-c1cnn(C)c1 | enzyme activity, inhibitor, radiometric | 10 µM | remaining activity | 41% |
| COc1cc2ncnc(Nc3ccc(Oc4ccccc4)c(C)c3C)c2cc1OC | enzyme activity, inhibitor | 1 µM | inhibition | 10% |
| Cc1c(NC(=O)c2cc(C(N)=O)nc3cc(F)ccc23)c(C(F)(F)F)nn1Cc1ccc(C#N)cc1 | cell-free assay, competition with immobilised ligand | 1 µM | remaining binding | 99% |
| O=C(Nc1cnn(-c2csc(C(=O)NC3COC3)c2)c1)Nc1c(F)cccc1Cl | enzyme activity, inhibitor | 5 µM | remaining activity | 89.1% |
| O=C1NC(=O)c2cc(Nc3ccc(F)cc3)c(Nc3ccc(F)cc3)cc21 | cell-free assay | 0.5 µM | remaining signal | 94% |
| CCN(CC)CCNC(=O)c1c(C)[nH]c(/C=C2\C(=O)Nc3ccc(F)cc32)c1C | enzyme activity, inhibitor | 0.3 µM | inhibition | 1% |
| CS(=O)(=O)N1CCCC(NC(=O)[C@H](CCC2CCCCC2)NC(=O)c2ccc(CNc3ncnc4c3nnn4-c3ccccc3)cc2)C1 (some centres unmarked) | cell-free assay, competition with immobilised ligand | 0.1 µM | remaining binding | 76% |
| CC(C)(C)c1nc2c(s1)c1nc(N)ncc1c1ccc(NS(=O)(=O)c3c(F)cccc3F)c(F)c12 | enzyme activity, inhibitor, radiometric | 1 µM | remaining activity | 99% |
| CCS(=O)(=O)c1cc2cc(C[C@](O)(CC(C)(C)c3ccc(F)cc3C(N)=O)C(F)(F)F)[nH]c2cn1 | cell-free assay, competition with immobilised ligand | 1 µM | remaining binding | 100% |
| CNC(=O)c1cc2c(Oc3ccc(NC(=O)C4(C(=O)Nc5ccc(F)cc5)CC4)cc3)ccnc2cc1OC | enzyme activity, inhibitor, radiometric | 1 µM | inhibition | 83% |
| CCCCN(CCCC)C(=O)CN1C[C@@H](c2cc(OC)c3c(c2)OCO3)[C@H](C(=O)O)[C@H]1CC(C)(C)CCC | cell-free assay, competition with immobilised ligand | 1 µM | remaining binding | 95.7% |
| Cc1ccc(Nc2nccc(N(C)c3ccc4c(C)n(C)nc4c3)n2)cc1S(N)(=O)=O | enzyme activity, inhibitor | 0.3 µM | inhibition | 3% |
| Cn1c(=O)n(-c2ccc(C(C)(C)C#N)cc2)c2c3cc(-c4cnc5ccccc5c4)ccc3ncc21 | enzyme activity, inhibitor | 10 µM | remaining activity | 105% |
| Cc1ccc(NC(=O)c2ccc(C)c(C(F)(F)F)c2)cc1C#Cc1nn(C2CCC(O)CC2)c2ncnc(N)c12 (centres unmarked) | cell-free assay | 10 µM | remaining signal | -2% |
| Nc1c(C(=O)NCc2ccc(C(=O)NCCCC3CCCCC3)cc2)cnn1-c1ccccc1 | cell-free assay, competition with immobilised ligand | 0.1 µM | remaining binding | 100% |
| CNC(=O)c1cc(Oc2ccc(NC(=O)Nc3ccc(Cl)c(C(F)(F)F)c3)cc2)ccn1 | enzyme activity, inhibitor | 0.3 µM | inhibition | 7% |
| Cc1nc(N2CC[C@@H](O)C2)ncc1-c1cc(C(F)(F)F)cc2[nH]ncc12 | cell-free assay, competition with immobilised ligand | 1 µM | remaining binding | 100% |
| CCCS(=O)(=O)Nc1ccc(F)c(C(=O)c2c[nH]c3ncc(-c4ccc(Cl)cc4)cc23)c1F | enzyme activity, inhibitor | 1 µM | inhibition | < 10% |
| CC/C(=N\NC(=O)NCc1cccc(O)c1)c1ccc(O)c(C)c1O | enzyme activity, inhibitor | 0.1 µM | inhibition | 0.3% |
| CCC(=O)N[C@@H]1CC[C@H](C(=O)N(C)c2ccc(-c3nc4ccccc4o3)cc2)C1 | cell-free assay, competition with immobilised ligand | 1 µM | remaining binding | 100% |
| Cc1ccc(C(=O)Nc2ccc(CN3CCN(C)CC3)c(C(F)(F)F)c2)cc1C#Cc1cnc2cccnn12 | cell-free assay | 23.5 nM | remaining signal | 22% |
| Cc1noc([C@H]2C[C@@H](c3ccc(C(F)(F)F)cc3)CN(C(=O)N3CCS(=O)(=O)C3)C2)n1 | cell-free assay, competition with immobilised ligand | 1 µM | remaining binding | 100% |
| CC(C)(O)[C@H]1CC[C@H](Nc2ccc3ncc(-c4cccc(C(F)(F)F)c4)n3n2)CC1 | enzyme activity, inhibitor | 1 µM | remaining activity | 98.8% |
| CCN(CC)c1ccc(C2=NNC(=O)CC2C)cc1[N+](=O)[O-] (centres unmarked) | enzyme activity, inhibitor | 10 µM | remaining activity | 85% |
| COc1cc(/C=C/C(=O)CC(=O)/C=C/c2ccc(O)c(OC)c2)ccc1O | enzyme activity, inhibitor | 1 µM | activity vs control | 118% |
| Cc1ccc(C(=O)NCc2ccsc2)cc1C#Cc1cn(C(C)C)c2ncnc(N)c12 | enzyme activity, inhibitor | 1 µM | activity vs control | 6% |
